Measurements from ChEMBL document CHEMBL3992564, “Design and synthesis of novel, potent and selective hypoxanthine analogs as adenosine A1 receptor antagonists and their biological evaluation” (Bioorg Med Chem, 2017).
Active and inactive are the calls of the source. The calls are words filed in the database; no cut-off is given here.

Legend:
[1] = molecular target: T1, Adenosine receptor A1 (Homo sapiens) (UniProt P30542); assay: Displacement of [3H]DPCPX from human adenosine A1 receptor expressed in HEK293 cell membranes at 1 uM after 90 mins relative to control
T1 sequence (whole entry): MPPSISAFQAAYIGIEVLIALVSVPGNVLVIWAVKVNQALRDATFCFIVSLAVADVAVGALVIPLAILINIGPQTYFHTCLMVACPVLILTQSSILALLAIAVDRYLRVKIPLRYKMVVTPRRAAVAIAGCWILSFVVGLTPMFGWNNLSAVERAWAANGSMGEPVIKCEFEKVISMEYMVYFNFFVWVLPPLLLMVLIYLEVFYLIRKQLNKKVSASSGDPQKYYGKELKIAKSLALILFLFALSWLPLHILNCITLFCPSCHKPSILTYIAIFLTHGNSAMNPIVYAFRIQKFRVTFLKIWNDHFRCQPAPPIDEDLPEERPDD
Procedure, shortened: (§1)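 Membranes from HEK-293 cells stably transfected with human receptor, pre-treated with adenosine deaminase. Radioligands: 1 nM [3H]DPCPX (A1), 1 nM [3H]ZM241385 (A2A), 1.6 nM [3H]MRS-1754 (A2B), 2 nM [3H]HEMADO (A3). Buffers: Tris pH 7.4 (A1, A2A, A3) or pH 6.5 (A2B), with ADA. Incubated 90 min at room temperature, then filtered. Nonspecific binding defined with 100 µM NECA. Ki from 8 concentrations run in triplicate.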

[2] = molecular target: T1, Adenosine receptor A1 (Homo sapiens); assay: Antagonist activity at human adenosine A1 receptor expressed in HEK293 cells assessed as reduction in CPA-mediated inhibition of forskolin-stimulated cAMP level at 30 uM preincubated for 15 mins followed by CPA treatment for 15 mins and subsequent addition of forskolin measured after 30 mins by HTRF assay relative to control; format: functional, cell-based
Procedure, shortened: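 Overnight HEK-A1 or HEK-A2B cultures were treated with 1 U/mL ADA for 90 min at 37°C. Compound was added for 15 min, then agonist for 15 min (1 nM CPA for A1; 70 nM NECA for A2B) at room temperature in incomplete DMEM with ADA. Rolipram (20 µM) was included for A1 only. cAMP was read by HTRF.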

Adenosine receptor A1 [3] = molecular target: T2, Adenosine receptor A1 (Homo sapiens, UniProt P30542); assay: Displacement of [3H]DPCPX from human adenosine A1 receptor expressed in HEK293 cell membranes after 90 mins
T2 sequence (P30542 whole entry): T1 sequence (whole entry)

Adenosine receptor A2a = Adenosine receptor A2a (Homo sapiens, UniProt P29274); assay: Displacement of [3H]ZM241385 from human adenosine A2A receptor expressed in HEK293 cell membranes at 1 uM after 90 mins relative to control; procedure, shortened: as §1
Chain of Adenosine receptor A2a (P29274 whole entry): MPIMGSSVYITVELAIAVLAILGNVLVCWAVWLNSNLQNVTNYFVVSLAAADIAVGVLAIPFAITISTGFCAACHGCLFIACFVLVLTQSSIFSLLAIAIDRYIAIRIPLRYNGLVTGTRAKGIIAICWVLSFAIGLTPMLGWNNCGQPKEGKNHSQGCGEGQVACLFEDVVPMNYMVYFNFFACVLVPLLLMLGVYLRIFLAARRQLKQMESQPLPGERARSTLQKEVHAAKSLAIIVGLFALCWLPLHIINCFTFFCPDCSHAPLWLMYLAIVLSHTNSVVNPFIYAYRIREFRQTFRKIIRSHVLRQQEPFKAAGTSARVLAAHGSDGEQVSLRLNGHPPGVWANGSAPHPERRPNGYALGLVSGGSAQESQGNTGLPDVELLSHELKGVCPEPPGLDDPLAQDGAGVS

[4] = molecular target: T3, Adenosine receptor A3 (Homo sapiens) (UniProt P0DMS8); assay: Displacement of [3H]HEMADO from human adenosine A3 receptor expressed in HEK293 cell membranes at 1 uM after 90 mins relative to control; procedure, shortened: as §1
T3 sequence (whole entry): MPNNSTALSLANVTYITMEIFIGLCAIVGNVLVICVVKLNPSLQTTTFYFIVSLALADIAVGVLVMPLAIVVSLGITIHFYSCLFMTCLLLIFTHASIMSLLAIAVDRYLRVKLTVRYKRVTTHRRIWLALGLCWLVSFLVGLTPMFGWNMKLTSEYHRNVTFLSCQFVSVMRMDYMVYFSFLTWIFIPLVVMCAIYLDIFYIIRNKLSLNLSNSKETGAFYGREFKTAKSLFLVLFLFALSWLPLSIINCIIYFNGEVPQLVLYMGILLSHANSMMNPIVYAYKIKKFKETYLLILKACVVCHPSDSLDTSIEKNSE

[5] = molecular target: T4, Adenosine receptor A2b (Homo sapiens) (UniProt P29275); assay: Displacement of [3H]MRS-1754 from human adenosine A2B receptor expressed in HEK293 cell membranes at 1 uM after 90 mins relative to control; procedure, shortened: as §1
T4 sequence (whole entry): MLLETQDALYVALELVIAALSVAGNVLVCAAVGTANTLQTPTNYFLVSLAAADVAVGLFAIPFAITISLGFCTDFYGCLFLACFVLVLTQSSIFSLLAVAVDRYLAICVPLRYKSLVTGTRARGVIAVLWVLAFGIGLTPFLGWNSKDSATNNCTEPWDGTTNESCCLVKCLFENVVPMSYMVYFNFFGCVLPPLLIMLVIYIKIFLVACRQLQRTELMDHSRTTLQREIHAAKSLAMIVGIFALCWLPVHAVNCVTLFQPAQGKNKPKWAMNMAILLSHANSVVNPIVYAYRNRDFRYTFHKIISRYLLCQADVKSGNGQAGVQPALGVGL

Adenosine receptor A1 [6] = molecular target: T2, Adenosine receptor A1; assay: Antagonist activity at human adenosine A1 receptor expressed in HEK293 cells assessed as reduction in CPA-mediated inhibition of forskolin-stimulated cAMP level preincubated for 15 mins followed by CPA treatment for 15 mins and subsequent addition of forskolin measured after 30 mins by HTRF assay; format: functional, cell-based
[7] = Metabolic stability in rat liver microsomes assessed as parent compound remaining measured after 30 mins in presence of NADPH; format: ADME, microsome; conditions: read-out: Stability
[8] = Metabolic stability in human liver microsomes assessed as parent compound remaining measured after 30 mins in presence of NADPH; format: ADME, microsome; conditions: read-out: Stability
Rattus norvegicus [9] = assay: Natriuretic activity in Wistar rat at 0.1 mg/kg, po via gavage measured after 4 hrs; format: functional, organism-based
Procedure, shortened: (§2)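 Male Wistar rats (250-300 g, n = 6) dosed orally at 5 mL/kg. Vehicles: DMAC 5%/NaOH/saline, or NMP 10%/PEG-400 20%/saline pH 12.0. Rats were then kept singly in metabolic cages without food or water for 4 h. Urine volume, Na+ and K+ were measured with a biochemistry analyser.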

Rattus norvegicus [10] = assay: Diuretic activity in Wistar rat at 0.1 mg/kg, po via gavage measured after 4 hrs; format: functional, organism-based; procedure, shortened: as §2
Liver [11] = assay: Metabolic stability in human liver microsomes assessed as metabolic rate measured after 30 mins in presence of NADPH; format: ADME, microsome; conditions: 0.5 h
Liver [12] = assay: Metabolic stability in rat liver microsomes assessed as metabolic rate measured after 30 mins in presence of NADPH; format: ADME, microsome; conditions: 0.5 h
Adenosine receptor A3 = molecular target: T5, Adenosine receptor A3 (Homo sapiens, UniProt P0DMS8); assay: Displacement of [3H]HEMADO from human adenosine A3 receptor expressed in HEK293 cell membranes after 90 mins; procedure, shortened: as §1
T5 sequence (P0DMS8 whole entry): T3 sequence (whole entry)

SMILES | Ki (Adenosine receptor A1 [3]) [nM] | inhibition (Adenosine receptor A2a) [%] | inhibition [4] [%] | inhibition [5] [%] | also measured
CCCn1c(-c2cccc(C(=O)O)c2)nc2nc(C3CCCC3)[nH]c2c1=O |  |  |  |  | inhibition [1]: inactive; inhibition [2]: < 50%
CCCn1c(O[C@@H]2CCOC2)nc2nc(C3CCCC3)[nH]c2c1=O | 50 |  |  |  | 
CCCn1c(Oc2cccc(CC(=O)O)c2)nc2nc(C3CCCC3)[nH]c2c1=O | > 1000 |  |  |  | 
CCCn1c(OC2CCN(C)C2)nc2nc(C3CCCC3)[nH]c2c1=O (configuration not stated) | > 1000 |  |  |  | 
CCCn1c(Oc2cccc3[nH]ccc23)nc2nc(C3CCCC3)[nH]c2c1=O | 74 |  |  |  | 
CCCn1c(Oc2cccc3cc[nH]c23)nc2nc(C3CCCC3)[nH]c2c1=O | 5.5 | 25 | 40 | 42 | Ki (Adenosine receptor A1 [6]): 5.6 nM
CCCn1c(-c2cccc(C(N)=O)c2)nc2nc(C3CCCC3)[nH]c2c1=O | > 1000 |  |  |  | 
CCCn1c(Nc2cccc(C(F)(F)F)c2)nc2nc(C3CCCC3)[nH]c2c1=O | 370 | 27 |  | 5 | 
CCCn1c(Oc2cccc(O)c2)nc2nc(C3CCCC3)[nH]c2c1=O | 10.5 | 81 | 69 | 53 | 
CCCn1c(OC2CCOC2)nc2nc(C3CCCC3)[nH]c2c1=O (configuration not stated) | 59 |  |  |  | 
CCCn1c(Nc2ccccc2)nc2nc(C3CCCC3)[nH]c2c1=O | > 1000 |  |  |  | 
CCCn1c(NCc2cccc(Cl)c2)nc2nc(C3CCCC3)[nH]c2c1=O | 120 |  |  |  | 
CCCn1c(Oc2ccc3[nH]ccc3c2)nc2nc(C3CCCC3)[nH]c2c1=O | 36 | 0 | 34 | 0 | 
CCCn1c(NCCO)nc2nc(C3CCCC3)[nH]c2c1=O |  | 5 | 0 | 31 | inhibition [1]: 36%
CCCn1c(-c2cccc(O)c2)nc2nc(C3CCCC3)[nH]c2c1=O | 1 | 74 |  | 100 | Ki (Adenosine receptor A1 [6]): 0.2 nM
CCCn1c(NCC(=O)O)nc2nc(C3CCCC3)[nH]c2c1=O |  | 0 | 0 | 9 | inhibition [1]: 72%
CCCn1c(Oc2ccc(S(N)(=O)=O)cc2)nc2nc(C3CCCC3)[nH]c2c1=O | > 1000 |  |  |  | 
CCCn1c(Nc2cccc(F)c2)nc2nc(C3CCCC3)[nH]c2c1=O | 4500 | 31 |  | 16 | 
CCCn1c(-c2ccc(C(F)(F)F)cc2)nc2nc(C3CCCC3)[nH]c2c1=O |  | 0 | 5 | 12 | inhibition [1]: 70%

SMILES | Ki (Adenosine receptor A1 [3]) [nM] | inhibition (Adenosine receptor A2a) [%] | inhibition [4] [%] | inhibition [5] [%] | also measured
CCCn1c(OC2CCCC2)nc2nc(C3CCCC3)[nH]c2c1=O | 14 | 85 | 79 | 92 | Ki (Adenosine receptor A1 [6]): 13 nM
CCCn1c(Oc2cccnc2Cl)nc2nc(C3CCCC3)[nH]c2c1=O | 3.6 |  |  |  | 
CCCn1c(-c2cccc(C(F)(F)F)c2)nc2nc(C3CCCC3)[nH]c2c1=O |  | 0 | 0 | 14 | inhibition [1]: 100%; Ki (Adenosine receptor A1 [6]): 12 nM
COc1ccc(CCN(C)CCCC(C#N)(c2ccc(OC)c(OC)c2)C(C)C)cc1OC (configuration not stated) |  |  |  |  | remaining at 0.5 h [7]: 68%; remaining at 0.5 h [8]: 78%
CCCn1c(NCc2ccc(C(=O)O)cc2)nc2nc(C3CCCC3)[nH]c2c1=O |  | 31 |  | 16 | inhibition [1]: 54%
CCCn1c(Oc2cc(C)ccn2)nc2nc(C3CCCC3)[nH]c2c1=O | > 1000 |  |  |  | 
CCCn1c(=O)c2nc(C34CC5CC(CC3C5)C4)[nH]c2n(CCC)c1=O |  |  |  |  | Activity (Rattus norvegicus [9]): Active; Activity (Rattus norvegicus [10]): Active
CCCn1c(O[C@H]2CCOC2)nc2nc(C3CCCC3)[nH]c2c1=O | 85 |  |  |  | 
CCCn1c(Nc2ccc(F)cc2)nc2nc(C3CCCC3)[nH]c2c1=O | > 1000 | 0 | 24 | 6 | 
C[C@]12CC[C@H]3[C@@H](CCC4=CC(=O)CC[C@@]43C)[C@@H]1CC[C@@H]2O [TESTOSTERONE] |  |  |  |  | Drug metabolism (Liver [11]): 0.05 nmol/min/mg; remaining at 0.5 h [7]: 2%; Drug metabolism (Liver [12]): > 1.52 nmol/min/mg; remaining at 0.5 h [8]: 84%
CCCn1c(OC2CCOCC2)nc2nc(C3CCCC3)[nH]c2c1=O | 20 | 82 | 0 | 56 | Ki (Adenosine receptor A1 [6]): 12 nM
CCCn1c(Oc2ccc(C)nc2)nc2nc(C3CCCC3)[nH]c2c1=O | 630 |  |  |  | 
CCCn1c(NCc2ccc(C(F)(F)F)cc2)nc2nc(C3CCCC3)[nH]c2c1=O | 23 | 0 | 23 | 0 | 
CCCn1c(NCc2ccc(C)cc2)nc2nc(C3CCCC3)[nH]c2c1=O | 27 | 0 | 24 | 6 | 
CCCn1c(Oc2cccc(OC)c2)nc2nc(C3CCCC3)[nH]c2c1=O |  | 36 |  | 70 | IC50 (Adenosine receptor A3): 430 nM
CCCn1c(Oc2cncc(Cl)c2)nc2nc(C3CCCC3)[nH]c2c1=O | 12 | 22 | 76 | 37 | Ki (Adenosine receptor A1 [6]): 2.2 nM
CCCn1c(Oc2ccc(C(N)=O)cc2)nc2nc(C3CCCC3)[nH]c2c1=O | > 1000 |  |  |  | 
CCCn1c(Oc2cccc(C(F)(F)F)c2)nc2nc(C3CCCC3)[nH]c2c1=O | 19 | 34 | 35 | 0 | Ki (Adenosine receptor A1 [6]): 5.9 nM
